# Assays:
# Format in all cases: functional
# [1] = species: Mus musculus; assay: Number of survivors of the total treated mice with B-16 melanoma, at 60 days.
# Outline: (§1)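 BDF1 mice were implanted ip with a homogenate from 0.05 g of B-16 melanoma and dosed ip on days 1-9. Cures are survivors over total at 60 days.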
# [2] = species: Mus musculus; assay: Anticancer activity measured as the number of survivors of the total treated mice with P-388 leukemia at 30 days.
# Outline: (§2)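 BDF1 or CDF1 mice given 10^6 ascitic P-388 leukemia cells ip, then treated ip on days 1, 5 and 9. Cures are survivors over total treated at 30 days.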
# [3] = test system: Mus musculus; assay: Percent increase in median life span of BDF1 mice with P-388 leukemia at dose 100 mg/kg administered intraperitoneally; details: BDF1, P388, ip, route intraperitoneal
# [4] = test system: Mus musculus; assay: Percent increase in median life span of BDF1 mice with B-16 melanoma at dose 50 mg/kg administered intraperitoneally; details: BDF1, B16, ip, route intraperitoneal
# Outline: (§3)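 BDF1 mice were implanted ip with a homogenate from 0.05 g of B-16 melanoma. Ip dosing ran on days 1-9, starting 24 h after implant, in dose-response studies following NCI protocols. The read-out was percent increase in life span (ILS). T/C ≥125% was taken as significant.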
# [5] = species: Mus musculus; assay: Cures is the number of survivors of the total treated mice (6) with advanced L-1210 leukemia, at 30 days.
# Outline: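 Advanced L-1210 leukemia, with ip treatment on days 5, 9 and 13 relative to tumor inoculation.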
# [6] = species: Mus musculus; assay: Cures is the number of survivors of the total treated mice (8) with Colon 26, at 60 days.
# [7] = species: Mus musculus; assay: Cures is the number of survivors of the total treated mice (10) with B-16 melanoma, at 60 days.; outline: as §1
# [8] = test system: Mus musculus; assay: Percent increase in median life span of BDF1 mice with Colon 26 at dose 3.1 mg/kg administered intraperitoneally; 1, 5, 9 days of ip treatment relative to tumor inoculation; details: BDF1, Colon 26, ip, 216 h, route intraperitoneal
# [9] = test system: Mus musculus; assay: Percent increase in median life span of BDF1 mice with P-388 leukemia at dose 6.25 mg/kg administered intraperitoneally; 1, 5, 9 days of ip treatment relative to tumor inoculation; details: BDF1, P388, ip, 216 h, route intraperitoneal
# Outline: (§4)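 BDF1 or CDF1 mice given 10^6 ascitic leukemia cells ip, then dosed ip on days 1, 5 and 9. Read-out is percent increase in life span versus untreated controls. Cures were scored as survivors/total at 30 days; when cures reached 50% or more, the run was extended until a specific ILS could be calculated. T/C ≥125% counted as significant.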
# [10] = test system: Mus musculus; assay: Percent increase in median life span of BDF1 mice with advanced L-1210 leukemia at dose 6.2 mg/kg administered intraperitoneally; treatment day +2 iv; details: L1210
# [11] = test system: Mus musculus; assay: Percent increase in median life span of BDF1 mice with advanced P-388 leukemia at dose 12.5 mg/kg administered intraperitoneally; 4, 8, 12 days of ip treatment relative to tumor inoculation; details: P388, ip, 288 h, route intraperitoneal
# [12] = test system: Mus musculus; assay: Percent increase in median life span of BDF1 mice with madison lung 109 leukemia administered intraperitoneally
# [13] = test system: Mus musculus; assay: Percent increase in median life span of BDF1 mice with B-16 melanoma at dose 3 mg/kg administered intraperitoneally; 1-9 days of ip treatment relative to tumor inoculation; details: BDF1, B16, ip, route intraperitoneal; outline: as §3
# [14] = test system: Mus musculus; assay: Percent tumor inhibition at non-lethal dose was determined in BDF1 mice with madison lung 109 leukemia; 1, 5, 9 days of sc treatment relative to tumor inoculation
# [15] = species: Mus musculus; assay: Cures is the number of survivors of the total treated mice (6) with P-388 leukemia, at 30 days.; outline: as §2
# [16] = test system: Mus musculus; assay: Percent increase in median life span of BDF1 mice with P-388 leukemia at dose 6.25 mg/kg administered intraperitoneally; details: BDF1, P388, ip, route intraperitoneal
# [17] = test system: Mus musculus; assay: Percent increase in median life span of BDF1 mice with B-16 melanoma at dose 3 mg/kg administered intraperitoneally; details: BDF1, B16, ip, route intraperitoneal; outline: as §3
# [18] = test system: Mus musculus; assay: Percent increase in median life span of BDF1 mice with P-388 leukemia at dose 12.5 mg/kg administered intraperitoneally; details: BDF1, P388, ip, route intraperitoneal
# [19] = test system: Mus musculus; assay: Percent increase in median life span of BDF1 mice with B-16 melanoma at dose 6 mg/kg administered intraperitoneally; details: BDF1, B16, ip, route intraperitoneal; outline: as §3
# [20] = species: Mus musculus; assay: Cures is the number of survivors of the total treated mice (6) with P-388 leukemia, at 60 days.
# [21] = test system: Mus musculus; assay: Percent increase in median life span of BDF1 mice with P-388 leukemia at dose 3.1 mg/kg administered intraperitoneally; details: BDF1, P388, ip, route intraperitoneal
# [22] = test system: Mus musculus; assay: Percent increase in median life span of BDF1 mice with B-16 melanoma at dose 3.1 mg/kg administered intraperitoneally; details: BDF1, B16, ip, route intraperitoneal; outline: as §3
# [23] = test system: Mus musculus; assay: Percent increase in median life span of BDF1 mice with B-16 melanoma at dose 6.25 mg/kg administered intraperitoneally; details: BDF1, B16, ip, route intraperitoneal; outline: as §3
# [24] = species: Mus musculus; assay: Cures is the number of survivors of the total treated mice (18) with P-388 leukemia, at 30 days.; outline: as §2
# [25] = species: Mus musculus; assay: Cures is the number of survivors of the total treated mice (20) with B-16 melanoma, at 60 days.; outline: as §1
# [26] = species: Mus musculus; assay: Cures is the number of survivors of the total treated mice (6) with L-1210 leukemia, at 30 days.
# [27] = species: Mus musculus; assay: Cures is the number of survivors of the total treated mice (10) with advanced B-16 melanoma, at 30 days.
# [28] = species: Mus musculus; assay: Cures is the number of survivors of the total treated mice (10) with Colon 26, at 60 days.
# [29] = test system: Mus musculus; assay: Percent increase in median life span of BDF1 mice with Colon 26 at dose 6.2 mg/kg administered intraperitoneally; 1, 5, 9 days of ip treatment relative to tumor inoculation; details: BDF1, Colon 26, ip, 216 h, route intraperitoneal
# [30] = test system: Mus musculus; assay: Percent increase in median life span of BDF1 mice with L-1210 leukemia at dose 6.2 mg/kg administered intraperitoneally; 1, 5, 9 days of ip treatment relative to tumor inoculation; details: BDF1, L1210, ip, 216 h, route intraperitoneal; outline: as §4
# [31] = test system: Mus musculus; assay: Percent increase in median life span of BDF1 mice with advanced B-16 melanoma at dose 6.2 mg/kg administered intraperitoneally; 5, 9, 13 days of ip treatment relative to tumor inoculation; details: B16, ip, 312 h, route intraperitoneal
# [32] = test system: Mus musculus; assay: Percent increase in median life span of BDF1 mice with B-16 melanoma at dose 3 mg/kg administered intraperitoneally; range 116-129%, 1-9 days of ip treatment relative to tumor inoculation; details: BDF1, B16, ip, route intraperitoneal; outline: as §3
smiles,measurement,setting,value
Cl.Cl.S=C(NCCCN1CCOCC1)N/N=C/c1c2ccccc2c(/C=N/NC(=S)NCCCN2CCOCC2)c2ccccc12,Cures,[1],0
same,Cures,[2],0
same,ILS at 100 mg/kg,[3],53%
same,ILS at 50 mg/kg,[4],75%
Cl.Cl.Clc1ccc2c(/C=N/NC3=NCCCN3)c3ccccc3c(/C=N/NC3=NCCCN3)c2c1,Cures,[5],0
same,Cures,[6],1
same,Cures,[7],6
same,ILS at 3.1 mg/kg,[8],175%
same,ILS at 6.25 mg/kg,[9],127%
same,ILS at 6.2 mg/kg,[10],28%
same,ILS at 12.5 mg/kg,[11],80%
same,ILS,[12],<25%
same,ILS at 3 mg/kg,[13],194%
same,Inhibition,[14],16%
CN(/N=C/c1c2ccccc2c(/C=N/N(C)C2=NCCN2)c2ccccc12)C1=NCCN1,Cures,[15],1
same,Cures,[1],0
same,ILS at 6.25 mg/kg,[16],124%
same,ILS at 3 mg/kg,[17],95%
Br.Br.CN(/N=C/c1c2ccccc2c(/C=N/N(C)C(=N)N)c2ccccc12)C(=N)N,Cures,[1],0
same,Cures,[2],0
same,ILS at 12.5 mg/kg,[18],91%
same,ILS at 6 mg/kg,[19],50%
C(=N\NC1=NCCN1)/c1c2ccccc2c(/C=N/NC2=NCCN2)c2c1ccc1ccccc12.Cl.Cl,Cures,[20],1
same,Cures,[1],0
same,ILS at 12.5 mg/kg,[18],90%
Cl.Cl.Fc1cccc2c(/C=N/NC3=NCCN3)c3ccccc3c(/C=N/NC3=NCCN3)c12,Cures,[2],0
same,Cures,[7],1
same,ILS at 3.1 mg/kg,[21],115%
same,ILS at 3.1 mg/kg,[22],100%
C(=N\NC1=NCCN1)/c1c2ccccc2c(/C=N/NC2=NCCN2)c2cc3ccccc3cc12.Cl.Cl,Cures,[2],0
same,Cures,[7],1
same,ILS at 6.25 mg/kg,[23],136%
same,ILS at 12.5 mg/kg,[18],91%
Cl.Cl.Fc1ccc2c(/C=N/NC3=NCCN3)c3cc(F)ccc3c(/C=N/NC3=NCCN3)c2c1,Cures,[15],1
same,Cures,[7],1
same,ILS at 3.1 mg/kg,[21],135%
same,ILS at 3.1 mg/kg,[22],111%
CN(C)C(=N)N/N=C/c1c2ccccc2c(/C=N/N=C(\N)N(C)C)c2ccccc12,Cures,[24],3
same,Cures,[25],2
same,Cures,[26],0
same,Cures,[27],2
same,Cures,[28],1
same,ILS at 6.2 mg/kg,[29],167%
same,ILS at 6.2 mg/kg,[30],100%
same,ILS at 6.2 mg/kg,[31],41%
same,ILS at 6.25 mg/kg,[9],103%
same,ILS at 3 mg/kg,[32],125%
CC(C)N(CC/N=C(\S)N/N=C/c1c2ccccc2c(/C=N/N/C(S)=N/CCN(C(C)C)C(C)C)c2ccccc12)C(C)C.Cl.Cl,Cures,[2],0
same,ILS at 100 mg/kg,[3],53%

# From ChEMBL document CHEMBL1122207, “Antitumor agents. 2. Bisguanylhydrazones of anthracene-9,10-dicarboxaldehydes” (1982)
